This passage reports inhibition results from ChEMBL document CHEMBL5338825, “Structure-Based Discovery of Inhibitors of the SARS-CoV-2 Nsp14 N7-Methyltransferase” (J Med Chem, 2023).

The source made the active and inactive calls. The rule behind the calls is not given here.

For test [1], the target named is Histone-lysine N-methyltransferase 2C (Homo sapiens) (UniProt Q8NEZ4). As to the kind of experiment: Inhibition of human MLL3 using biotin-tagged Histone H3 and 3H-SAM as substrate at 10 uM incubated for 1 hrs by TopCount scintillation proximity assay relative to control. Summed up:
(§1)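 Human methyltransferase panel, radiometric assays. Each compound tested at a single 10 μM concentration in triplicate. Enzymes inhibited by more than 50% were taken on to concentration–response.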

For test [2], the target named is Histone-lysine N-methyltransferase SETD2 (Homo sapiens) (UniProt Q9BYW2). As to the kind of experiment: Inhibition of human SETD2 using biotin-tagged Histone H3 and 3H-SAM as substrate at 10 uM incubated for 1 hrs by TopCount scintillation proximity assay relative to control. The procedure, abridged: (§2)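 Selectivity panel against human SAM-dependent methyltransferases, radiometric format. Single test concentration of 10 μM, triplicate, read as percent inhibition.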

For test [3], the target named is N-lysine methyltransferase KMT5A (Homo sapiens) (UniProt Q9NQR1). As to the kind of experiment: Inhibition of human SETD8 using biotin-tagged Histone H4 and 3H-SAM as substrate at 10 uM incubated for 1 hrs by TopCount scintillation proximity assay relative to control. The procedure, abridged:
as §2
For orientation: In a scintillation proximity assay essentially only radioactivity close to the scintillant gives light.

Test [4] concerns the target Protein arginine N-methyltransferase 3 (Homo sapiens, UniProt O60678). As to the kind of experiment: Inhibition of human PRMT3 using biotin-tagged Histone H4 and 3H-SAM as substrate at 10 uM incubated for 1 hrs by TopCount scintillation proximity assay relative to control. The procedure, abridged:
as §1

Test [5] concerns Bacteria. Put plainly: Inhibition of beta-lactamase AmpC (unknown origin) pre-incubated with compound for 5 mins followed by substrate addition and measured after 1.5 mins by absorbance based plate reader analysis. Particulars: time 6.5 min. The procedure, abridged:
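AmpC at 2 nM preincubated 5 min with compound at room temperature in 50 mM KPi, pH 7.0, with 1% v/v DMSO. Started with 50 μM CENTA (read at 405 nm) or 50 μM nitrocefin (read at 490 nm), monitored 1 min 30 s. Initial rate taken as % of DMSO control. Top concentration in triplicate; eight-point half-log curves in triplicate where inhibition exceeded 40%.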

For test [6], the target named is Histone-lysine N-methyltransferase PRDM9 (Homo sapiens) (UniProt Q9NQV7). Put plainly: Inhibition of human PRDM9 using biotin-tagged Histone H3 and 3H-SAM as substrate at 10 uM incubated for 1 hrs by TopCount scintillation proximity assay relative to control. The procedure, abridged: as §1
Test [7] deals with Protein arginine N-methyltransferase 9 (Homo sapiens) (UniProt Q6P2P2). As to the kind of experiment: Inhibition of human PRMT9 using biotin-tagged SAP145 and 3H-SAM as substrate at 10 uM incubated for 1 hrs by TopCount scintillation proximity assay relative to control. Summed up: as §1
Test [8] concerns the target Histone-arginine methyltransferase CARM1 (Homo sapiens) (UniProt Q86X55). Put plainly: Inhibition of human PRMT4 using biotin-tagged Histone H3 and 3H-SAM as substrate at 10 uM incubated for 1 hrs by TopCount scintillation proximity assay relative to control. The procedure, abridged:
as §1

Test [9] addresses Histone-lysine N-methyltransferase SUV39H2 (Homo sapiens) (UniProt Q9H5I1). Put plainly: Inhibition of human SUV39H2 using Biotin-tagged histone H3 and 3H-SAM as substrate at 10 uM incubated for 1 hrs by TopCount scintillation proximity assay relative to control. Summed up: as §2
The target in test [10] is Protein arginine N-methyltransferase 7 (Homo sapiens) (UniProt Q9NVM4). Put plainly: Inhibition of human PRMT7 using biotin-tagged Histone H2B and 3H-SAM as substrate at 10 uM incubated for 1 hrs by TopCount scintillation proximity assay relative to control. Summed up:
as §1

Test [11] addresses Protein arginine N-methyltransferase 5 (Homo sapiens) (UniProt O14744). As to the kind of experiment: Inhibition of human PRMT5 using biotin-tagged Histone H4 and 3H-SAM as substrate at 10 uM incubated for 1 hrs by TopCount scintillation proximity assay relative to control. The procedure, abridged: as §1
In test [12] the target is Histone-lysine N-methyltransferase EHMT2 (Homo sapiens) (UniProt Q96KQ7). As to the kind of experiment: Inhibition of human G9a using biotin-tagged Histone H3 and 3H-SAM as substrate at 10 uM incubated for 1 hrs by TopCount scintillation proximity assay relative to control. Summed up: as §1
Test [13] concerns the target Protein arginine N-methyltransferase 6 (Homo sapiens) (UniProt Q96LA8). As to the kind of experiment: Inhibition of human PRMT6 using biotin-tagged Histone H4 and 3H-SAM as substrate at 10 uM incubated for 1 hrs by TopCount scintillation proximity assay relative to control. The procedure, abridged:
as §1

For test [14], the target named is Histone-lysine N-methyltransferase ASH1L (Homo sapiens) (UniProt Q9NR48). Put plainly: Inhibition of human ASH1L using chicken nucleosome and 3H-SAM as substrate at 10 uM incubated for 1 hrs by TopCount scintillation proximity assay relative to control. The procedure, abridged:
as §1

Test [15] deals with Histone-lysine N-methyltransferase SUV39H1 (Homo sapiens) (UniProt O43463). Put plainly: Inhibition of human SUV39H1 using Biotin-tagged histone H3 and 3H-SAM as substrate at 10 uM incubated for 1 hrs by TopCount scintillation proximity assay relative to control. Summed up:
as §2

Test [16] concerns the target Histone-lysine N-methyltransferase NSD3 (Homo sapiens) (UniProt Q9BZ95). Put plainly: Inhibition of human NSD3 using chicken nucleosome and 3H-SAM as substrate at 10 uM incubated for 1 hrs by TopCount scintillation proximity assay relative to control. Summed up:
as §1

In general, inhibition refers to the relative decrease from the control value, in per cent.

Sequence of Protein arginine N-methyltransferase 5 (Homo sapiens) (O14744 whole entry): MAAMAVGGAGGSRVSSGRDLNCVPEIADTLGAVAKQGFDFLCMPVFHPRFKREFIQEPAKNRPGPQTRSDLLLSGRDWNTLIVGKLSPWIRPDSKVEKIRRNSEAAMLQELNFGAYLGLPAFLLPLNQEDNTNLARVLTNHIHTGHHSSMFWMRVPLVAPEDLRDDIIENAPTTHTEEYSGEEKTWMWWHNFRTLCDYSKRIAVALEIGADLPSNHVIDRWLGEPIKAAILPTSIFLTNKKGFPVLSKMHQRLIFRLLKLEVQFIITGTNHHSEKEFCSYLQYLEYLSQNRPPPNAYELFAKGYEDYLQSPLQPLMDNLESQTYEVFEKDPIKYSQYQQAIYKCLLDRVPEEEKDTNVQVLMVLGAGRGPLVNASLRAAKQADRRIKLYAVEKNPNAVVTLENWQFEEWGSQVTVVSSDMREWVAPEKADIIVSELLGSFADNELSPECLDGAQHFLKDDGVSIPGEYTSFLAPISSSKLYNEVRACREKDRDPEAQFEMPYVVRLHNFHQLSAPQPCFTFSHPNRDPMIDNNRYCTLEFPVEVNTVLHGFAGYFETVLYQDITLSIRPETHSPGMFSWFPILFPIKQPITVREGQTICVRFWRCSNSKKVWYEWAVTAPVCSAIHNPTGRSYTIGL
Sequence of Protein arginine N-methyltransferase 7 (Homo sapiens) (Q9NVM4 whole entry): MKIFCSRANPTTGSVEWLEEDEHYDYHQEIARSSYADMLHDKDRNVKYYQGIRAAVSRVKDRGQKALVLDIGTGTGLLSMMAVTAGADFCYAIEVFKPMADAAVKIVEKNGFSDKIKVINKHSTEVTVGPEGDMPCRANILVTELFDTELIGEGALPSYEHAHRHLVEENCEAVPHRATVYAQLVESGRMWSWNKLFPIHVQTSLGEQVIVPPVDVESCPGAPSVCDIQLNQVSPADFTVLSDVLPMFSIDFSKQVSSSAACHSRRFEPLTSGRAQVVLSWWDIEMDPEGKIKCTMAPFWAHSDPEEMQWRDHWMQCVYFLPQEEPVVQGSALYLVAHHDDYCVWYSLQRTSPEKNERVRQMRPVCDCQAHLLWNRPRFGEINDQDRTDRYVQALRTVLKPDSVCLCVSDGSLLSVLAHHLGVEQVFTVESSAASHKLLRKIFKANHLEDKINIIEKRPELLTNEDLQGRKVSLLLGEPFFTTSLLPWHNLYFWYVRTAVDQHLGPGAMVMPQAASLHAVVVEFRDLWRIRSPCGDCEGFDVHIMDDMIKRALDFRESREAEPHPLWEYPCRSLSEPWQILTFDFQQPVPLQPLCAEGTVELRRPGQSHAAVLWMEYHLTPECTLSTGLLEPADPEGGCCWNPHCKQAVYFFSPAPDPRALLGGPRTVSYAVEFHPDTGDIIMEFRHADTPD
Sequence of Histone-lysine N-methyltransferase SUV39H1 (Homo sapiens) (O43463 whole entry): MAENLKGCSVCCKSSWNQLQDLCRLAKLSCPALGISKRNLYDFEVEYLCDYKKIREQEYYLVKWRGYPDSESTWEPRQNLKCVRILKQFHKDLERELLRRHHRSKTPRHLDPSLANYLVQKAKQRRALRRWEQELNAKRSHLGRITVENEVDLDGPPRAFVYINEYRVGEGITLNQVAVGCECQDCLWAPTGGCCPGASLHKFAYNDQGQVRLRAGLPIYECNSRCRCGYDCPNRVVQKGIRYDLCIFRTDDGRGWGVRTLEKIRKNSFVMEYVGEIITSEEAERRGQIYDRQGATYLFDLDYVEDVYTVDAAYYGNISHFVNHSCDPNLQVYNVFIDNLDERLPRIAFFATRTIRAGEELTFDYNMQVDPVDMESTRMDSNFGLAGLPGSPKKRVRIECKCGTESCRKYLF
Sequence of Histone-lysine N-methyltransferase SUV39H2 (Homo sapiens) (Q9H5I1 whole entry): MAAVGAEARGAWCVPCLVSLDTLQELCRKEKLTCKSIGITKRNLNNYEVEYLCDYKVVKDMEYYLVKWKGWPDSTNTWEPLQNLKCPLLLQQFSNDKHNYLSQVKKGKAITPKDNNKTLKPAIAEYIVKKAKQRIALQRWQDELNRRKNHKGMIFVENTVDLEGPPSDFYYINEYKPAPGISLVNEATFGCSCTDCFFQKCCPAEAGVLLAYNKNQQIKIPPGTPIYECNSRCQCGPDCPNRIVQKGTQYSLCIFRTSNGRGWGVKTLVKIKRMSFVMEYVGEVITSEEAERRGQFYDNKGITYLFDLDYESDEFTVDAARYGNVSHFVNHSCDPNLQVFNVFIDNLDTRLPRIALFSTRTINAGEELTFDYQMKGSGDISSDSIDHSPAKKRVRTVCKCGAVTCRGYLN
Sequence of Protein arginine N-methyltransferase 6 (Homo sapiens) (Q96LA8 whole entry, looked up): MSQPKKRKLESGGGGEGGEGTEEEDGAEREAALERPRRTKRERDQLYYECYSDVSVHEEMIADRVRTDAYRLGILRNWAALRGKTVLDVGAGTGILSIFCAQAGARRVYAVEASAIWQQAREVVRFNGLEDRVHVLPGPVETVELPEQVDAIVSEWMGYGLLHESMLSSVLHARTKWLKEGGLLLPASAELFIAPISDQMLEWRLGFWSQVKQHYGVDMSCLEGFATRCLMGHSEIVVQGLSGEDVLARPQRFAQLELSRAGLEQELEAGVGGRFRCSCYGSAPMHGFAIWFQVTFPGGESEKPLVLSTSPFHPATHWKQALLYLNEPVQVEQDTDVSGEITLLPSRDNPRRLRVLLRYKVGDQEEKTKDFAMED
Sequence of N-lysine methyltransferase KMT5A (Homo sapiens) (Q9NQR1 whole entry): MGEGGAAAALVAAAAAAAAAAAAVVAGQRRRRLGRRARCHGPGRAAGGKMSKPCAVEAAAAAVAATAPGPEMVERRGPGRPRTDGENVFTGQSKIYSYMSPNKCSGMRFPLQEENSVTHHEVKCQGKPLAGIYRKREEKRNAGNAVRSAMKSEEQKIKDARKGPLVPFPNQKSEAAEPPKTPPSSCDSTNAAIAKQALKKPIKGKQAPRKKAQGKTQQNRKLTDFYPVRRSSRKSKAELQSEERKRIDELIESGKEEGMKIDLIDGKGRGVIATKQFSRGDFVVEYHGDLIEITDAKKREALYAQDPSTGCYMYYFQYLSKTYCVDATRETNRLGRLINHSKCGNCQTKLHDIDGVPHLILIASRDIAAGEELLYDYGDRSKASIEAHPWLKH
Sequence of Histone-lysine N-methyltransferase NSD3 (Homo sapiens) (Q9BZ95 whole entry): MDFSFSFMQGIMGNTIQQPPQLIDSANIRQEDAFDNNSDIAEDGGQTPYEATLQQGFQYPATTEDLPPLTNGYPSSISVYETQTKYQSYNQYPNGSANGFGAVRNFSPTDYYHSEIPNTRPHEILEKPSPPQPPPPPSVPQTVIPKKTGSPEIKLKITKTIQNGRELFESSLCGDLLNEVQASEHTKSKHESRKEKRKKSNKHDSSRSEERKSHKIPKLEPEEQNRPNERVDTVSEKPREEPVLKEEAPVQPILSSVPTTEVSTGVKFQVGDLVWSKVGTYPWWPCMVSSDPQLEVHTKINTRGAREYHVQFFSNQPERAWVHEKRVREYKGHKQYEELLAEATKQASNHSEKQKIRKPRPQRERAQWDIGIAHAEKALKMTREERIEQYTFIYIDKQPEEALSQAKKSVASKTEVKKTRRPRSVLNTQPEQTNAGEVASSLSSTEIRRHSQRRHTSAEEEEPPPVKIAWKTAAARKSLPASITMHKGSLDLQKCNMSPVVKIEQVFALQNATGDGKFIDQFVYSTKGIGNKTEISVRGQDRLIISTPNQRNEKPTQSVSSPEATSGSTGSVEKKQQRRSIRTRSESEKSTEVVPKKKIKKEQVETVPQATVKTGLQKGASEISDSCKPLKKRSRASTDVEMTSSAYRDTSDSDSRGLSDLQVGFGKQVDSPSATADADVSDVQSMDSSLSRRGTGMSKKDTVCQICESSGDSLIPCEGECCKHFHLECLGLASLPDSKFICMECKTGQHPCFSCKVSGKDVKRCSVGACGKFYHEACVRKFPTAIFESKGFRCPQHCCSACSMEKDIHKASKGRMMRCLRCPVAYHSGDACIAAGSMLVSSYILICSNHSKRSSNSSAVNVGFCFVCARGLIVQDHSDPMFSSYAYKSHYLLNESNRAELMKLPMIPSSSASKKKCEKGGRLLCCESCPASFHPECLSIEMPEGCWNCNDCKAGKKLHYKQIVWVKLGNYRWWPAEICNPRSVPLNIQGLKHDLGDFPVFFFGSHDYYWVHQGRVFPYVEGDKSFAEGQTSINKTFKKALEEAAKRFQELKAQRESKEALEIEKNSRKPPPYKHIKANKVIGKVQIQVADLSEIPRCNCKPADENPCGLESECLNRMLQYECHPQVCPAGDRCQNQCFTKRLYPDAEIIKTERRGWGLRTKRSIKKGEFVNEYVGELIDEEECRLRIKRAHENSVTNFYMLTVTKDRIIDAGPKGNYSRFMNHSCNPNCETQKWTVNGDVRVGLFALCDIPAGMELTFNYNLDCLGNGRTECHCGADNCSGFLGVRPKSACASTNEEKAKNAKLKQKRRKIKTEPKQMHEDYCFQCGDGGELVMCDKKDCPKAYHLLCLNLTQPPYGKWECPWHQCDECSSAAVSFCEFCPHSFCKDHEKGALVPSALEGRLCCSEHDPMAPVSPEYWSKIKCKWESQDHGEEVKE
Sequence of Histone-arginine methyltransferase CARM1 (Homo sapiens) (Q86X55 whole entry): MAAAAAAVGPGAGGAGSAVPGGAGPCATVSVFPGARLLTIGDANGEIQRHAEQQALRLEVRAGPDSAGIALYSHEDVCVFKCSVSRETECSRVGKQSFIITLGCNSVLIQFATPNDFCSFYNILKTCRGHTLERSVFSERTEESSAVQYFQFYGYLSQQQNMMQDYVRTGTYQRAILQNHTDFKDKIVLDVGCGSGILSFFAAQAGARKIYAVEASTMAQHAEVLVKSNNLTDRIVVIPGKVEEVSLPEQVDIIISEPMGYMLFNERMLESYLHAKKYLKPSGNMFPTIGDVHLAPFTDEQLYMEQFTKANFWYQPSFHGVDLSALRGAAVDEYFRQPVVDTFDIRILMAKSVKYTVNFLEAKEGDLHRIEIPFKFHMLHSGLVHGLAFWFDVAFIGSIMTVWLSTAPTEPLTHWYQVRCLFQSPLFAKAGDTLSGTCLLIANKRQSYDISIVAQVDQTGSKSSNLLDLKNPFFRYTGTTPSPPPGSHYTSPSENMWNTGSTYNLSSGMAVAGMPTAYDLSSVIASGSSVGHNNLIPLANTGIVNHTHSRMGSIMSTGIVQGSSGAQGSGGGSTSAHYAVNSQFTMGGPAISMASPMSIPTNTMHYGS

Regarding `Cc1c(C(=O)/C=C/c2ccc(O)c([N+](=O)[O-])c2)c(C#N)c2n1CCC2`, the inhibition in test [1], in [2], in [3], in test [4], in [6] and in test [7] was less than 50% each time. Moreover, the inhibition in [8], in test [9], in [10], in test [11], in test [12] and in test [13] was less than 50% throughout. The inhibition in [14], in test [15] and in test [16] was less than 50% in each case. In addition, the inhibition entry in test [5] is “Active”.
